pEC50: −log10 of the molar value.
What was measured:
[1] = biological target: Glutamate NMDA receptor; Grin1/Grin2c (Rattus norvegicus, UniProt P35439+Q00961); assay: Positive allosteric modulation of recombinant rat GluN1/GluN2C receptor expressed in xenopus laevis oocyte assessed as potentiation of glutamate and glycine-induced current response at holding potential -40mV by two electrode voltage clamp method
Method in brief: (§1)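 Two-electrode voltage clamp at -40 mV, 23°C, pH 7.4 Ba²⁺ recording solution, on Xenopus oocytes expressing rat NMDA receptors. Currents were evoked by 100 µM glutamate plus 30 µM glycine, with compound co-applied (DMSO 0.05–0.5% final). Each compound used at least 4 oocytes from at least 2 frogs.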

[2] = biological target: Glutamate NMDA receptor; Grin1/Grin2b (Rattus norvegicus, UniProt P35439+Q00960); assay: Positive allosteric modulation of recombinant rat GluN1/GluN2B receptor expressed in xenopus laevis oocyte assessed as potentiation of glutamate and glycine-induced current response at holding potential -40mV by two electrode voltage clamp method; method in brief: as §1
[3] = biological target: Ionotropic glutamate receptor NMDA 1/2D (Rattus norvegicus, UniProt P35439+Q62645); assay: Positive allosteric modulation of recombinant rat GluN1/GluN2D receptor expressed in xenopus laevis oocyte assessed as potentiation of glutamate and glycine-induced current response at holding potential -40mV by two electrode voltage clamp method; method in brief: as §1
[4] = biological target: Ionotropic glutamate receptor NMDA 1/2D (Rattus norvegicus) (UniProt P35439+Q62645); assay: Positive allosteric modulation of recombinant rat GluN1/GluN2D receptor expressed in xenopus laevis oocyte assessed as potentiation of glutamate and glycine-induced current response at 30 uM at holding potential -40mV by two electrode voltage clamp method relative to control; method in brief: as §1
[5] = biological target: Glutamate NMDA receptor; Grin1/Grin2c (Rattus norvegicus) (UniProt P35439+Q00961); assay: Positive allosteric modulation of recombinant rat GluN1/GluN2C receptor expressed in xenopus laevis oocyte assessed as potentiation of glutamate and glycine-induced current response at 30 uM at holding potential -40mV by two electrode voltage clamp method relative to control; method in brief: as §1
[6] = biological target: Glutamate NMDA receptor; Grin1/Grin2b (Rattus norvegicus) (UniProt P35439+Q00960); assay: Positive allosteric modulation of recombinant rat GluN1/GluN2B receptor expressed in xenopus laevis oocyte assessed as potentiation of glutamate and glycine-induced current response at 30 uM at holding potential -40mV by two electrode voltage clamp method relative to control
Method in brief: as §1, with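 “final). […]” for “final).”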

Row | Structure (SMILES) | pEC50 [1] | pEC50 [2] | pEC50 [3] | Activity [4] [%] | Emax [4] [%] | Activity [5] [%] | Emax [5] [%] | Activity [6] [%] | Emax [6] [%]
1 | COc1ccc(OCC2c3ccc(OC(C)C)cc3CCN2C(=O)c2cccc(C(F)(F)F)c2)cc1 (stereo not drawn) | 5.77 | 5.21 | 5.57 | – | – | – | – | – | –
2 | CCOc1ccc(OCC2c3ccc(OC(C)C)cc3CCN2C(=O)c2ccc(F)c(Cl)c2)cc1 (stereo not drawn) | 5.89 | 5.66 | 5.66 | 133 | 137 | 159 | 162 | 169 | 170
3 | COc1ccc(OCC2c3ccc(OC(C)C)cc3CCN2C(=O)c2ccc(OC)cc2)cc1 (stereo not drawn) | – | – | – | 114 | – | 138 | – | 110 | –
4 | COc1cccc(OCC2c3ccc(OC(C)C)cc3CCN2C(=O)c2cccc(Cl)c2)c1 (stereo not drawn) | 5.21 | – | 5.27 | 125 | 125 | 132 | 132 | 99 | –
5 | CCOc1ccc(OCC2c3ccc(OC(C)C)cc3CCN2C(=O)c2cccc(F)c2)cc1 (stereo not drawn) | – | 5.14 | – | 91 | – | 104 | – | 147 | 152
6 | COc1ccc(OCC2c3ccc(OC(C)C)cc3CCN2C(=O)c2cccc(O)c2)cc1 (stereo not drawn) | – | – | – | 105 | – | 117 | – | 98 | –
7 | CC(C)Oc1ccc(OCC2c3ccc(OC(C)C)cc3CCN2C(=S)c2cccc(C(F)(F)F)c2)cc1 (stereo not drawn) | 6.47 | 6.57 | 6.48 | – | 133 | – | 162 | – | 191
8 | CCOc1ccc(OCC2c3ccc(OC(C)C)cc3CCN2C(=O)c2ccccc2Cl)cc1 (stereo not drawn) | – | – | – | 79 | – | 93 | – | 67 | –
9 | COc1ccc(OCC2c3ccc(N(C)C)cc3CCN2C(=O)c2cccc(Br)c2)cc1 (stereo not drawn) | 5.62 | – | 5.42 | 307 | 327 | 285 | 293 | 99 | –
10 | COc1ccc(OCC2c3ccc(OC(C)C)cc3CCN2C(=O)c2cccc(F)c2)cc1 (stereo not drawn) | – | 4.44 | – | – | – | – | – | – | –
11 | CCOc1ccc(OCC2c3ccc(OC(C)C)cc3CCN2C(=O)c2cccc(C)c2)cc1 (stereo not drawn) | – | – | – | 43 | – | 67 | – | 78 | –
12 | CCOc1ccc(OCC2c3ccc(OCC)cc3CCN2C(=O)c2cccc(F)c2)cc1 (stereo not drawn) | – | – | – | 67 | – | 77 | – | 94 | –
13 | CCOc1ccc(OCC2c3ccc(OC(C)C)cc3CCN2C(=O)c2cccc(C(F)(F)F)c2)cc1 (stereo not drawn) | 5.89 | 5.62 | – | – | – | – | – | – | –
14 | CC(C)Oc1ccc(OCC2c3ccc(OC(C)C)cc3CCN2C(=O)c2cccc(F)c2)cc1 (stereo not drawn) | 5.57 | 5.15 | – | 103 | – | 133 | 135 | 179 | 185
15 | CCC(CC)Oc1ccc2c(c1)CCN(C(=O)c1cccc(Cl)c1)C2COc1ccc(OC)cc1 (stereo not drawn) | 5.80 | 5.74 | 5.77 | 381 | 390 | 286 | 294 | 331 | 344
16 | CCOc1ccc(OCC2c3ccc(OC4CCCC4)cc3CCN2C(=O)c2cccc(F)c2)cc1 (stereo not drawn) | 5.35 | 5.36 | 5.31 | 161 | 163 | 169 | 173 | 202 | 210
17 | CC(C)Oc1ccc2c(c1)CCN(C(=O)c1cccc(F)c1)C2COc1ccc(OC(F)(F)F)cc1 (stereo not drawn) | 5.60 | 5.49 | 5.39 | 136 | 137 | 154 | 157 | 124 | 123
18 | COc1ccc(OCC2c3ccc(OC(C)C)cc3CCN2C(=O)c2cccc(I)c2)cc1 (stereo not drawn) | 6.16 | 5.77 | 5.80 | 408 | 414 | 215 | 310 | 159 | 172
19 | COc1ccc(OCC2c3ccc(OC(C)C)cc3CCN2C(=O)c2cccc(N)c2)cc1 (stereo not drawn) | – | – | – | 107 | – | 105 | – | 106 | –
20 | CCOc1ccc(OCC2c3ccc(OC(C)C)cc3CCN2C(=O)c2ccccc2)cc1 (stereo not drawn) | – | – | – | 69 | – | 83 | – | 88 | –

Row | Structure (SMILES) | pEC50 [1] | pEC50 [2] | pEC50 [3] | Activity [4] [%] | Emax [4] [%] | Activity [5] [%] | Emax [5] [%] | Activity [6] [%] | Emax [6] [%]
21 | COc1ccc(OCC2c3ccc(N4CCOCC4)cc3CCN2C(=O)c2cccc(Cl)c2)cc1 (stereo not drawn) | 5.33 | 5.03 | 4.66 | 231 | 413 | 273 | 342 | 146 | 188
22 | COc1ccc(OCC2c3ccc(NC(C)C)cc3CCN2C(=O)c2cccc(Cl)c2)cc1 (stereo not drawn) | 5.33 | 5.03 | 5.29 | 333 | 363 | 239 | 261 | 138 | 141
23 | COc1ccc(OCC2c3ccc(N(C)C(C)C)cc3CCN2C(=O)c2cccc(Cl)c2)cc1 (stereo not drawn) | 5.70 | 5.23 | 5.40 | 500 | 549 | 404 | 424 | 228 | 235
24 | CCOc1ccc(OCC2c3ccc(OC(C)C)cc3CCN2C(=S)c2cccc(F)c2)cc1 (stereo not drawn) | 5.85 | 6.26 | 5.92 | – | 159 | – | 170 | – | 184
25 | COc1ccc(OCC2c3ccc(N4CCOCC4)cc3CCN2C(=O)c2cccc(Br)c2)cc1 (stereo not drawn) | 5.52 | 5.32 | 5.37 | 284 | 425 | 279 | 314 | 152 | 165
26 | COc1ccc(OCC2c3ccc(OC(C)C)cc3CCN2C(=O)c2ccc(Cl)cc2)cc1 (stereo not drawn) | 5.02 | 4.92 | 4.96 | 244 | 288 | 251 | 290 | 163 | 182
27 | COc1ccc(OCC2c3ccc(OC4CCCCC4)cc3CCN2C(=O)c2cccc(Cl)c2)cc1 (stereo not drawn) | 5.92 | 5.57 | 5.72 | 309 | 317 | 222 | 225 | 259 | 265
28 | CC(C)Oc1ccc(OCC2c3ccc(OC(C)C)cc3CCN2C(=O)c2cccc(C(F)(F)F)c2)cc1 (stereo not drawn) | 6.04 | 5.82 | – | – | – | – | 132 | – | 157
29 | CCOc1ccc(OCC2c3ccc(OC(C)C)cc3CCN2C(=O)c2ccc(F)cc2)cc1 (stereo not drawn) | – | – | – | 90 | – | 107 | – | 118 | –
30 | COc1ccc(OCC2c3ccc(OCC(C)C)cc3CCN2C(=O)c2cccc(Cl)c2)cc1 (stereo not drawn) | 6.05 | 5.82 | 5.85 | – | – | – | – | – | –
31 | CCOc1ccc(OCC2c3ccc(OC(C)C)cc3CCN2C(=O)c2ccc(Cl)cc2)cc1 (stereo not drawn) | – | – | – | 88 | – | 101 | – | 112 | –
32 | COc1ccc(OCC2c3ccc(N(C)C)cc3CCN2C(=O)c2cccc(Cl)c2)cc1 (stereo not drawn) | 5.40 | – | 5.36 | 322 | 349 | 288 | 315 | 127 | –
33 | CCOc1ccc(OCC2c3ccc(OC(C)C)cc3CCN2C(=O)c2cccc(-c3ccccc3)c2)cc1 (stereo not drawn) | – | – | – | 92 | – | 92 | – | 112 | –
34 | CCOc1ccc(OCC2c3ccc(OC(C)C)cc3CCN2C(=O)c2cccc(Br)c2)cc1 (stereo not drawn) | 5.74 | 5.47 | – | 98 | – | 133 | 135 | 136 | 137
35 | CCOc1ccc(OCC2c3ccc(OC(C)C)cc3CCN2C(=O)c2cccc(OC)c2)cc1 (stereo not drawn) | – | – | – | 44 | – | 65 | – | 89 | –
36 | CCOc1ccc(OCC2c3ccc(N4CCOCC4)cc3CCN2C(=O)c2cccc(Cl)c2)cc1 (stereo not drawn) | – | – | – | 104 | – | 133 | – | 127 | –
37 | CCOc1ccc(OCC2c3ccc(OCC)cc3CCN2C(=O)c2cccc(Cl)c2)cc1 (stereo not drawn) | – | – | – | 75 | – | 91 | – | 104 | –
38 | CC(C)Oc1ccc(OCC2c3ccc(OC(C)C)cc3CCN2C(=O)c2cccc(Cl)c2)cc1 (stereo not drawn) | 5.77 | 5.42 | – | 111 | – | 134 | 138 | 159 | 160
39 | CCOc1ccc(OCC2c3ccc(OC(C)C)cc3CCN2C(=O)c2ccccc2F)cc1 (stereo not drawn) | – | – | – | 55 | – | 68 | – | 61 | –

Source: ChEMBL document CHEMBL4011622, “The Structure-Activity Relationship of a Tetrahydroisoquinoline Class of N-Methyl-d-Aspartate Receptor Modulators that Potentiates GluN2B-Containing N-Methyl-d-Aspartate Receptors” (J Med Chem, 2017)
